Measurements as given in ChEMBL document CHEMBL4732130, “Synthesis and characterization of 1,2,4-triazolo[1,5-a]pyrimidine-2-carboxamide-based compounds targeting the PA-PB1 interface of influenza A virus polymerase” (Eur J Med Chem, 2021).
Values after ≈ are worked out from the molar mass of the structure shown. Values joined by “and” are separate entries in the source; they are usually repeats but may differ in a detail not shown here. Identical values can stand only once.

Columns and labels:
[1] = Cytotoxicity in dog MDCK cells assessed as reduction in cell viability incubated for 24 to 120 hrs by MTT assay; format: cell-based, Canis lupus familiaris; settings: time 24-120 hrs
Influenza A virus = experiment: Antiviral activity against Influenza A virus A/PR/8/34 (H1N1) infected in MDCK cells assessed as reduction in plaque formation treated 1 hr post viral infection and measured after 48 hrs post-infection by toluidine blue staining based plaque reduction assay; format: functional, organism-based; settings: A/Puerto Rico/8/1934(H1N1)
MDCK = experiment: (§1) Cytotoxicity against dog MDCK cells assessed as reduction in cell viability incubated for 48 hrs by MTT assay; format: cell-based, Canis lupus familiaris; settings: mdck, 48 h
Procedure, shortened: (§2)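 MDCK cells seeded at 2 × 10^4/well and grown 24 h, then given serial compound dilutions in DMEM with 10% FBS (DMSO control) for 48 h at 37 °C. MTT (5 mg/mL stock) added for 4 h, cells solubilised overnight, OD read at 620 nm. […] Mean ± SD of ≥3 independent experiments in duplicate.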

[2] = Inhibition of Influenza A virus 6His-tagged PA (239 to 716 residues)/GST-tagged PB1 (1 to 25 residues) expressed in Escherichia coli BL21 pLysS protein-protein interaction using 3,3',5,5'tetramethylbenzedine as substrate by ELISA
[3] = Equilibrium solubility of the compound in phosphate buffer at pH 7.4 incubated for 2 hrs; format: physicochemical; settings: for solubility: buffer, pH 7.4, 2 h, 2 h; for solubility thermodynamic at 2 h: phosphate buffer, pH 7.4
[4] = Protein binding in human plasma assessed as unbound fraction at 5 uM incubated for 4 hrs by UPLC/MS-MS based rapid equilibrium dialysis method; format: ADME, cell-free
Procedure, shortened: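 Compound at 5 µM in human plasma, dialysed against buffer by rapid equilibrium dialysis for 4 h at 37 °C. Chamber aliquots matrix-matched, precipitated with acetonitrile, and quantified by UPLC-MS/MS peak areas.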

[5] = Metabolic stability in human liver microsomes assessed as compound remaining at 10 uM preincubated for 5 mins followed by NADPH addition and measured after 60 mins by LC-MS/MS analysis; format: ADME, Microsome; settings: time 65 min, read-out: Stabilty
Procedure, shortened: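 Compound at 10 µM preincubated 5 min at 37 °C with human liver microsomes (1 mg/mL) in 0.1 M phosphate, pH 7.4. Reaction started with 2 mM NADPH. Samples taken at 0, 10, 20, 40 and 60 min, quenched in cold acetonitrile containing labetalol internal standard, and centrifuged. Analysed by LC-MS/MS (Q-TOF) for percent unchanged compound and metabolites. Half-life and intrinsic clearance estimated.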

[6] = target: RNA-directed RNA polymerase (Influenza A virus (strain A/Puerto Rico/8/1934 H1N1), UniProt P03428+P03431+P03433); experiment: Inhibition of RdRP activity in Influenza A virus A/PR/8/34 (H1N1) infected in HEK293T cells co-transfected with NP/PA/PB1/PB2/pPolI-Flu-ffLuc/pRL-SV40 incubated for 24 hrs by minireplicon based dual luciferase assay; format: cell-based, Influenza A virus (A/Puerto Rico/8/1934(H1N1))
Procedure, shortened: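 HEK293T cells (2 × 10^5/well) plated overnight, then calcium-phosphate transfected with PB1, PB2, PA and NP plasmids (100 ng each), pPolI-Flu-ffLuc reporter (50 ng; WSN segment 8 noncoding ends) and pRL-SV40 (50 ng), with compound or DMSO present. Medium replaced at 5 h with compound-containing DMEM. Dual luciferase read at 24 h. Firefly normalised to Renilla, DMSO set as 100% polymerase activity.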

[7] = as §1; format: cell-based, Canis lupus familiaris; settings: MDCK cells; procedure, shortened: as §2

SMILES | EC50 (Influenza A virus) [µM] | CC50 (MDCK) [µM] | IC50 [2] [µM] | also measured
COc1ccc(C(=O)Nc2nc3n(n2)C(c2ccccc2)C=C(C)N3)cc1 (stereo not given) | > 100 | – | – | CC50 [1]: > 250 µM
Cc1cc(-c2ccccc2)n2nc(C(=O)Nc3sc(C)c(C)c3C(N)=O)nc2n1 | > 50 | > 250 | > 200 | –
Cc1cc(-c2ccccc2)n2nc(C(=O)Nc3c(C(N)=O)sc4ncccc34)nc2n1 | > 100 | > 250 | 3.3 | –
Cc1cc(-c2ccccc2)nc2nc(C(=O)Nc3ccccc3C(N)=O)nn12 | 31 | > 250 | 7 | solubility [3]: 82.2 uM and 30.6 ug ml-1; Fu [4]: 22.45%; remaining at 1 h, 10 µM [5]: 76%; EC50 [6]: 5.8 µM
Cc1cc(-c2ccccc2)nc2nc(C(=O)Nc3ccsc3C(N)=O)nn12 | > 100 | 240 | 50 | –
Cc1cc(-c2ccccc2)n2nc(C(=O)Nc3sc4c(c3C(=O)Nc3ccccn3)CCCCC4)nc2n1 | 48 | > 250 | 23 | –
Cc1cc(-c2ccccc2)nc2nc(C(=O)Nc3c(C(N)=O)sc4ncccc34)nn12 | 43 | 51 | > 200 | –
Cc1cc(-c2ccccc2)n2nc(C(=O)Nc3c(C(N)=O)sc4ccccc34)nc2n1 | 22 | > 250 | > 200 | –
Cc1cc(-c2ccccc2)nc2nc(C(=O)Nc3sc4c(c3C(=O)O)CCCCC4)nn12 | 70 | > 250 | 18 | –
Cc1cc(-c2ccccc2)n2nc(C(=O)Nc3sc4c(c3C(N)=O)CCCC4)nc2n1 | 32 | > 250 | 15 | –
Cc1cc(-c2ccccc2)n2nc(C(=O)Nc3c(C(N)=O)sc4c3CCCCC4)nc2n1 | > 50 | 90 | > 200 | –
Cc1cc(-c2ccccc2)n2nc(C(=O)Nc3sc4c(c3C(=O)O)CCCCC4)nc2n1 | 50 | > 250 | 19 | –
Cc1cc(-c2ccccc2)n2nc(C(=O)Nc3sc4c(c3C(N)=O)CCC4)nc2n1 | 22 | > 250 | 6.2 | –
Cc1cc(-c2ccccc2)n2nc(C(=O)Nc3ccccc3C(N)=O)nc2n1 | > 100 | > 250 | 11 | solubility [3]: 17.6 uM and 6.55 ug ml-1
Cc1cc(-c2ccccc2)n2nc(C(=O)Nc3sc4ccccc4c3C(N)=O)nc2n1 | 49 | > 250 | > 200 | –
Cc1cc(-c2ccccc2)n2nc(C(=O)Nc3nc4ccccc4s3)nc2n1 | > 50 | > 250 | 21 | –
CCC1CCc2c(sc(NC(=O)c3nc4nc(C)cc(-c5ccccc5)n4n3)c2C(N)=O)C1 (stereo not given) | 15 | > 250 | > 200 | –
Cc1cc(-c2ccccc2)nc2nc(C(=O)Nc3nc4ccccc4s3)nn12 | – | 233 | > 200 | –
Cc1cc(-c2ccccc2)n2nc(C(=O)Nc3ccsc3C(N)=O)nc2n1 | 43 | – | 31 | CC50 at 48 h [7]: 250 µM
COc1cc2nc(N3CCN(C(=O)c4ccco4)CC3)nc(N)c2cc1OC [PRAZOSIN] | – | – | – | solubility thermodynamic at 2 h [3]: 62.8 µM (≈ 24.1 µg/mL)
CC(=O)[C@H]1CC[C@H]2[C@@H]3CCC4=CC(=O)CC[C@]4(C)[C@H]3CC[C@]12C [PROGESTERONE] | – | – | – | solubility thermodynamic at 2 h [3]: 6.5 µM (≈ 2.04 µg/mL)
NC(=O)c1ncn([C@@H]2O[C@H](CO)[C@@H](O)[C@H]2O)n1 [RIBAVIRIN] | 10 | – | – | CC50 at 48 h [7]: > 250 µM; EC50 [6]: 24 µM
